Activity calls are given as the source filed them. No cut-off for these calls is given here.

Experiment [1] is described as follows: Antiproliferative activity against human WM793 cells after 3 days by SRB assay. The conditions noted are these: read-out: ED50 (the source's name). Type of experiment: functional. An outline of the steps:
(§1)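 WM3211 or WM793 melanoma cells in high-glucose DMEM with 8% Fetal Clone III, 3.5% horse serum and 5 mM Glutamax. Seeded at 20,000 cells/ml and rested 24 h. Serial 1:1 dilutions from 2 mg/ml DMSO stocks, incubated 72 h. Vehicle 0.2% DMSO. Cells fixed and stained with 0.5% SRB, dye eluted in Tris pH 10, A540 read. ED50 is the 50%-of-vehicle value taken from mean curves of three independent experiments.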
In general terms: The SRB assay estimates cell density from bound dye.

Experiment [2] has as its system WM793. Put plainly: Induction of apoptosis in human WM793 cells assessed as change in fluorescence intensity using TMRM labeling by flow cytometry. It counts as functional, cell-based. An outline of the steps:
(§2)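 Cells suspended at 30,000 cells/ml in culture medium and exposed to compound at the single top test concentration for 5 h. TMRM added to 100 nM final for a further 60 min, then analysed by flow cytometry without medium replacement. Fluorescence given as percent of the DMSO vehicle control for each line. Mean of three independent experiments, SEM.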
For orientation: A flow cytometer gives signals particle by particle.

Experiment [3] deals with WM3211. Put plainly: Induction of apoptosis in human WM3211 cells assessed as mitochondrial depolarization upto 4 ug/ml by flow cytometry. Type of experiment: functional, cell-based. An outline of the steps: as §2
The test system of experiment [4] is WM793. Put plainly: Induction of apoptosis in human WM793 cells assessed as mitochondrial fragmentation upto 4 ug/ml by flow cytometry. It counts as functional, cell-based.
Experiment [5] can be described thus: Antiproliferative activity against human WM3211 cells after 3 days by SRB assay. It counts as functional. The conditions noted are these: read-out: ED50 (the source's name). In short, it runs like this:
as §1

For experiment [6], the system named is WM3211. Put plainly: Induction of apoptosis in human WM3211 cells assessed as mitochondrial fragmentation upto 4 ug/ml by flow cytometry. Type of experiment: functional, cell-based.
Experiment [7] concerns WM793. Put plainly: Induction of apoptosis in human WM793 cells assessed as reduction in mitochondrial polarization upto 4 ug/ml by flow cytometry. Type of experiment: functional, cell-based. In short, it runs like this:
as §2

Experiment [8] is described as follows: Antiproliferative activity against human WM793 cells at 4 ug/ml after 3 days by SRB assay. It counts as functional. In short, it runs like this: (§3)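 SRB proliferation in WM3211 or WM793 cells at the top concentration of the dilution series, after three days of exposure. Cells seeded at 20,000 cells/ml, with compound added after 24 h recovery. Vehicle control 0.2% DMSO. Growth read as A540 of Tris-eluted SRB and expressed as percent of vehicle control.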

A short description of experiment [9]: Antiproliferative activity against human WM3211 cells at 4 ug/ml after 3 days by SRB assay. Type of experiment: functional. In short, it runs like this: as §3
The subject of experiment [10] is WM3211. Kind of experiment: Induction of apoptosis in human WM3211 cells assessed as change in fluorescence intensity using TMRM labeling by flow cytometry. Type of experiment: functional, cell-based. In short, it runs like this: as §2
Experiment [11] has as its system WM3211. Kind of experiment: Induction of apoptosis in human WM3211 cells assessed as change in mitochondrial morphology upto 4 ug/ml by flow cytometry. It counts as functional, cell-based.
Experiment [12] concerns WM793. Kind of experiment: Induction of apoptosis in human WM793 cells assessed as vacuolization upto 4 ug/ml by flow cytometry. Type of experiment: functional, cell-based.

Take `C=C(C)[C@@H]1CC[C@]2(COC(=O)C(CC)[n+]3ccc(N(C)C)cc3)CC[C@]3(C)[C@H](CC[C@@H]4[C@@]5(C)CC[C@H](OC(=O)C(CC)[n+]6ccc(N(C)C)cc6)C(C)(C)[C@@H]5CC[C@]43C)[C@@H]12` (stereo partly drawn): the EC50 is 500 nM in experiment [1] (Homo sapiens, WM793, 72 h) and 300 nM in experiment [5] (Homo sapiens, WM3211, 72 h). For the same compound, the outcome in [2], in [3], in [4], in [6] and in experiment [7] was Active.
As for `C=C(C)[C@@H]1CC[C@]2(COC(=O)C[n+]3ccc(N(C)C)cc3)CC[C@]3(C)[C@H](CC[C@@H]4[C@@]5(C)CC[C@H](OC(=O)C[n+]6ccc(N(C)C)cc6)C(C)(C)[C@@H]5CC[C@]43C)[C@@H]12` [listing 1 of 3 here], the EC50 in [1] (Homo sapiens, WM793, 72 h) is 400 nM; in experiment [5] (Homo sapiens, WM3211, 72 h), 400 nM.
Turning to `C=C(C)[C@@H]1CC[C@]2(COC(=O)C[n+]3ccc(N(C)C)cc3)CC[C@]3(C)[C@H](CC[C@@H]4[C@@]5(C)CC[C@H](OC(=O)C[n+]6ccc(N(C)C)cc6)C(C)(C)[C@@H]5CC[C@]43C)[C@@H]12` [listing 2 of 3 here], the outcome in [2], in [3], in experiment [4], in experiment [6] and in experiment [7] was Active.
Take `C=C(C[n+]1ccc(N(C)C)cc1)[C@@H]1CC[C@]2(COC(=O)C(C)[n+]3ccc(N(C)C)cc3)CC[C@]3(C)[C@H](CC[C@@H]4[C@@]5(C)CC[C@H](OC(=O)C(C)[n+]6ccc(N(C)C)cc6)C(C)(C)[C@@H]5CC[C@]43C)[C@@H]12` (stereo partly drawn) [listing 1 of 3 here]: the EC50 in experiment [1] and in experiment [5] was over 3800 nM in each case.
`C=C(C)[C@@H]1CC[C@]2(COC(=O)C[n+]3ccc(N(C)C)cc3)CC[C@]3(C)[C@H](CC[C@@H]4[C@@]5(C)CC[C@H](OC(=O)C[n+]6ccc(N(C)C)cc6)C(C)(C)[C@@H]5CC[C@]43C)[C@@H]12` [listing 3 of 3 here]: the EC50 in experiment [1] and in experiment [5] was 500 nM throughout.
With `C=C(C)[C@@H]1CC[C@]2(C(=O)O)CC[C@]3(C)[C@H](CC[C@@H]4[C@@]5(C)CC[C@H](OC(=O)C[n+]6ccc(N(C)C)cc6)C(C)(C)[C@@H]5CC[C@]43C)[C@@H]12.[Br-]`, the Activity in [8] and in experiment [9] was 40% throughout. In addition, the EC50 in experiment [1] (Homo sapiens, WM793, 72 h) turned out to be 5700 nM; in experiment [5] (Homo sapiens, WM3211, 72 h) it was 2600 nM. Besides, the result in [2], in [10] and in experiment [11] was Active.
Regarding `C=C(C[n+]1ccc(N(C)C)cc1)[C@@H]1CC[C@]2(C(=O)O)CC[C@]3(C)[C@H](CC[C@@H]4[C@@]5(C)CC[C@H](O)C(C)(C)[C@@H]5CC[C@]43C)[C@@H]12`, the EC50 in experiment [1] (Homo sapiens, WM793, 72 h) was over 6100 nM; in experiment [5] (Homo sapiens, WM3211, 72 h), over 6100 nM. Besides, the result in experiment [2] and in experiment [10] was Active. Also, the result in [3] and in experiment [11] was inactive.
Take `C=C(C)[C@@H]1CC[C@]2(CO)CC[C@]3(C)[C@H](CC[C@@H]4[C@@]5(C)CC[C@H](OC(=O)C[n+]6ccc(N(C)C)cc6)C(C)(C)[C@@H]5CC[C@]43C)[C@@H]12` [listing 1 of 3 here]: the outcome in experiment [12], in [3], in experiment [11] and in [7] was Active.
In the case of `C=C(C)[C@@H]1CC[C@]2(CO)CC[C@]3(C)[C@H](CC[C@@H]4[C@@]5(C)CC[C@H](OC(=O)C[n+]6ccc(N(C)C)cc6)C(C)(C)[C@@H]5CC[C@]43C)[C@@H]12` [listing 2 of 3 here], the EC50 in experiment [1] turned out to be 1900 nM; in experiment [5], 300 nM.
On to `C=C(C)[C@@H]1CC[C@]2(CO)CC[C@]3(C)[C@H](CC[C@@H]4[C@@]5(C)CC[C@H](OC(=O)C[n+]6ccc(N(C)C)cc6)C(C)(C)[C@@H]5CC[C@]43C)[C@@H]12` [listing 3 of 3 here], for which the EC50 in experiment [1] (Homo sapiens, WM793, 72 h) was 2500 nM; in experiment [5] (Homo sapiens, WM3211, 72 h) it was 600 nM.
Consider `C=C(C[n+]1ccc(N(C)C)cc1)[C@@H]1CC[C@]2(C(=O)O)CC[C@]3(C)[C@H](CC[C@@H]4[C@@]5(C)CC[C@H](OC(=O)C[n+]6ccc(N(C)C)cc6)C(C)(C)[C@@H]5CC[C@]43C)[C@@H]12` [listing 1 of 3 here], for which the result in [2] and in experiment [10] was Active. For the same compound, the outcome in experiment [3] and in [11] was inactive.
In the case of `C=C(C[n+]1ccc(N(C)C)cc1)[C@@H]1CC[C@]2(C(=O)O)CC[C@]3(C)[C@H](CC[C@@H]4[C@@]5(C)CC[C@H](OC(=O)C[n+]6ccc(N(C)C)cc6)C(C)(C)[C@@H]5CC[C@]43C)[C@@H]12` [listing 2 of 3 here], the EC50 in experiment [1] and in experiment [5] was over 4700 nM each time.
For `C=C(C[n+]1ccc(N(C)C)cc1)[C@@H]1CC[C@]2(COC(=O)C(C)[n+]3ccc(N(C)C)cc3)CC[C@]3(C)[C@H](CC[C@@H]4[C@@]5(C)CC[C@H](OC(=O)C(C)[n+]6ccc(N(C)C)cc6)C(C)(C)[C@@H]5CC[C@]43C)[C@@H]12` (stereo partly drawn) [listing 2 of 3 here], the outcome in experiment [2] and in [10] was Active. The result in experiment [3] and in [11] was inactive.
As to `C=C(C)[C@@H]1CC[C@]2(COC(=O)CC[n+]3ccc(N(C)C)cc3)CC[C@]3(C)[C@H](CC[C@@H]4[C@@]5(C)CC[C@H](OC(=O)CC[n+]6ccc(N(C)C)cc6)C(C)(C)[C@@H]5CC[C@]43C)[C@@H]12`, the EC50 in [1] (Homo sapiens, WM793, 72 h) turned out to be 800 nM; in experiment [5] (Homo sapiens, WM3211, 72 h), 600 nM. Besides, the outcome in experiment [2], in experiment [3], in experiment [4], in experiment [6] and in experiment [7] was Active.
For the compound `C=C(C)[C@@H]1CC[C@]2(COC(=O)CCC[n+]3ccc(N(C)C)cc3)CC[C@]3(C)[C@H](CC[C@@H]4[C@@]5(C)CC[C@H](OC(=O)CCC[n+]6ccc(N(C)C)cc6)C(C)(C)[C@@H]5CC[C@]43C)[C@@H]12`, the EC50 in experiment [1] (Homo sapiens, WM793, 72 h) was determined as 1300 nM; in experiment [5] (Homo sapiens, WM3211, 72 h), 700 nM. In addition, the outcome in experiment [3], in [10], in experiment [11] and in [7] was Active.
On to `C=C(C[n+]1ccc(N(C)C)cc1)[C@@H]1CC[C@]2(COC(=O)C(C)[n+]3ccc(N(C)C)cc3)CC[C@]3(C)[C@H](CC[C@@H]4[C@@]5(C)CC[C@H](OC(=O)C(C)[n+]6ccc(N(C)C)cc6)C(C)(C)[C@@H]5CC[C@]43C)[C@@H]12` (stereo partly drawn) [listing 3 of 3 here], for which the EC50 was over 3500 nM in [1] (Homo sapiens, WM793, 72 h) and over 3500 nM in experiment [5] (Homo sapiens, WM3211, 72 h).
Consider `C=C(C[n+]1ccc(N(C)C)cc1)[C@@H]1CC[C@]2(C(=O)O)CC[C@]3(C)[C@H](CC[C@@H]4[C@@]5(C)CC[C@H](OC(=O)C[n+]6ccc(N(C)C)cc6)C(C)(C)[C@@H]5CC[C@]43C)[C@@H]12` [listing 3 of 3 here], for which the EC50 is over 4400 nM in experiment [1] (Homo sapiens, WM793, 72 h) and over 4400 nM in experiment [5] (Homo sapiens, WM3211, 72 h).
For the compound `C=C(C)[C@@H]1CC[C@]2(COC(=O)C(C)[n+]3ccc(N(C)C)cc3)CC[C@]3(C)[C@H](CC[C@@H]4[C@@]5(C)CC[C@H](OC(=O)C(C)[n+]6ccc(N(C)C)cc6)C(C)(C)[C@@H]5CC[C@]43C)[C@@H]12` (stereo partly drawn), the EC50 is 500 nM in [1] (Homo sapiens, WM793, 72 h) and 500 nM in experiment [5] (Homo sapiens, WM3211, 72 h). The outcome in experiment [2], in experiment [3], in experiment [4], in [6] and in experiment [7] was Active.
For `C=C(C)[C@@H]1CC[C@]2(COC(=O)C(C)[n+]3ccc(N(C)C)cc3)CC[C@]3(C)[C@H](CC[C@@H]4[C@@]5(C)CC[C@H](O)C(C)(C)[C@@H]5CC[C@]43C)[C@@H]12` (stereo partly drawn), the EC50 stood at 2600 nM in [1] (Homo sapiens, WM793, 72 h) and 800 nM in experiment [5] (Homo sapiens, WM3211, 72 h). The outcome in experiment [3], in experiment [10] and in experiment [11] was Active.

The values above are taken from ChEMBL document CHEMBL1212901, “Dimethylaminopyridine derivatives of lupane triterpenoids are potent disruptors of mitochondrial structure and function” (2010).
